Data: ChEMBL document CHEMBL4765230, “Discovery of Orally Efficacious Phosphoinositide 3-Kinase δ Inhibitors with Improved Metabolic Stability” (J Med Chem, 2016)

Experiments:
[1] = MRT in rhesus monkey at 1 mg/kg, iv measured over 24 hrs by LC/MS/MS analysis; format: ADME, organism-based, Macaca mulatta; conditions: in vivo
Procedure, shortened: (§1)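 Intravenous 1 mg/kg and oral 5 mg/kg doses. Vehicle: 5% ethanol/55% PEG 400/40% water for rats and dogs; 5% ethanol/22% PEG 400/73% water for cynomolgus; 5% ethanol/25% PEG 400/70% water for rhesus. Half-life and MRT from iv; mean ± SD, n = 3 per route.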

[2] = target: T1, Phosphatidylinositol 4,5-bisphosphate 3-kinase catalytic subunit delta isoform (Homo sapiens) (UniProt O00329); conditions: Blood, time 7.0 day
T1 sequence (whole entry): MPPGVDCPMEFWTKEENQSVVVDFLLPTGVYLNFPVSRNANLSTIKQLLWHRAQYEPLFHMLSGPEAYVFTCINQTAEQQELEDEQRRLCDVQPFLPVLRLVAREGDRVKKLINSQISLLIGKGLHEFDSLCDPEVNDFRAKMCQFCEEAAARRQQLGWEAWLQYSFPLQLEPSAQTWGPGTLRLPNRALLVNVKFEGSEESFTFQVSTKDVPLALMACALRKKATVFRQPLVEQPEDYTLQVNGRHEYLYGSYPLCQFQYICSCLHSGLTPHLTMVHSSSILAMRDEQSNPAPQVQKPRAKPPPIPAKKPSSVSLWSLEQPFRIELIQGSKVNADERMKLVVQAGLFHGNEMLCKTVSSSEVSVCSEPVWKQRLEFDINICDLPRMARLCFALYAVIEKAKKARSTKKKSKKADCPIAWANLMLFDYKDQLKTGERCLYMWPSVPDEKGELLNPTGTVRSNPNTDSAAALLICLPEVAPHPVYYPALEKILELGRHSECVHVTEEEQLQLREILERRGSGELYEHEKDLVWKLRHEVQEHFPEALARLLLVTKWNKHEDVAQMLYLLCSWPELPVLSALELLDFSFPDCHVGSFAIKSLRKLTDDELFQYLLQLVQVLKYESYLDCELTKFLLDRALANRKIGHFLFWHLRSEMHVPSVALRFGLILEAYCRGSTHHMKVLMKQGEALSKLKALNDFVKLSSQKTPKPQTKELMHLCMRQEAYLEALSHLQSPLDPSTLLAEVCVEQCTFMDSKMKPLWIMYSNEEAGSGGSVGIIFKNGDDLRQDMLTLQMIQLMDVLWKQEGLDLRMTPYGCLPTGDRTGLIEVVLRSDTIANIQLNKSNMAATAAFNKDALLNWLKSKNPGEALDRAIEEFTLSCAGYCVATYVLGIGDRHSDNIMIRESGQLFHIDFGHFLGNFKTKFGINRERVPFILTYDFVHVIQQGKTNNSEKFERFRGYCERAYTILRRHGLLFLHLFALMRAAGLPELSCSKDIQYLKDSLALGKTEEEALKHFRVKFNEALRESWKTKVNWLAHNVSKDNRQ

[3] = system: Rattus norvegicus; assay: Antiarthritic activity in Lewis rat model of Freund's incomplete adjuvant-induced arthritis assessed as reduction in ankle swelling at 3 mg/kg, po bid administered for 7 days at 12 hrs interval starting from day 10 to day 16 post-immunization by caliper method relative to control; format: functional; parameters: scale not given: the % may be the effect or the level left; conditions: time 7 day
Procedure, shortened: (§2)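 Established collagen-induced arthritis in female Lewis rats; oral dosing twice daily for 7 days from day 10 after second immunization. Right and left ankle diameters measured by caliper daily, days 9–18; ankle diameter AUC over days 11–18 compared with arthritic vehicle group (ANOVA, p < 0.05). n = 8/treatment group.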

[4] = In vivo inhibition of PI3Kdelta in Lewis rat model of Freund's incomplete adjuvant-induced arthritis at 0.3 mg/kg, po bid administered for 7 days at 12 hrs interval starting from day 10 to day 16 post-immunization relative to control; format: functional; conditions: 168 h, time 7 day
Procedure, shortened: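 CIA Lewis rats dosed orally twice daily for 7 days at 0.3, 1 or 3 mg/kg; blood/plasma drug levels taken on day 7, 12 h after final dose, and related to PI3Kδ inhibition at trough.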

[5] = Oral bioavailability in Beagle dog at 5 mg/kg measured over 24 hrs by LC/MS/MS analysis; format: ADME, organism-based, Canis lupus familiaris; conditions: in vivo; procedure, shortened: as §1
[6] = MRT in Sprague-Dawley rat at 1 mg/kg, iv measured over 24 hrs by LC/MS/MS analysis; format: ADME, organism-based; conditions: in vivo; procedure, shortened: as §1
[7] = species on record: Rattus norvegicus; assay: Inhibition of PI3Kdelta in rat whole blood assessed as reduction in anti-IgD induced B-cell activation by measuring decrease in CD86 surface expression by flow cytometry analysis
[8] = as above
[9] = target: Phosphatidylinositol 4,5-bisphosphate 3-kinase catalytic subunit alpha isoform (Mus musculus, UniProt P42337); assay: Inhibition of PI3K p110alpha in mouse embryonic fibroblast cells assessed as reduction in PDGF-induced AKT phosphorylation at S473 residue preincubated for 2 hrs followed by PDGF stimulation and measured after 10 mins; parameters: species or system MEF
Procedure, shortened: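 MEFs grown overnight in DMEM/15% FBS, starved 2 h in 0.1% FBS, treated 2 h with compound at various concentrations, then stimulated with PDGF (10 ng/mL) 10 min at 37 °C. Lysates probed for total Akt and phospho-Akt S473 by capillary immunoassay; geometric mean, triplicate.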

[10] = system: Rattus norvegicus; assay: Antiarthritic activity in Lewis rat model of Freund's incomplete adjuvant-induced arthritis assessed as reduction in ankle swelling at 0.3 mg/kg, po bid administered for 7 days at 12 hrs interval starting from day 10 to day 16 post-immunization by caliper method relative to control; format: functional; parameters: scale not given: the % may be the effect or the level left; conditions: time 7 day; procedure, shortened: as §2
[11] = Clearance in rhesus monkey at 1 mg/kg, iv measured over 24 hrs by LC/MS/MS analysis; format: ADME, organism-based, Macaca mulatta; conditions: in vivo; procedure, shortened: as §1
[12] = target: T2, Phosphatidylinositol 4,5-bisphosphate 3-kinase catalytic subunit delta isoform (Homo sapiens, UniProt O00329); assay: Inhibition of PI3Kdelta in human whole blood assessed as reduction in anti-FCepsilonR1 mAb-stimulated basophil activation preincubated for 60 mins followed by anti-FCepsilonR1 mAb stimulation and measured after 25 mins by flow cytometry analysis; format: tissue-based
T2 sequence (O00329 whole entry): T1 sequence (whole entry)

[13] = Clearance in Beagle dog at 1 mg/kg, iv measured over 24 hrs by LC/MS/MS analysis; format: ADME, organism-based, Canis lupus familiaris; conditions: in vivo; procedure, shortened: as §1
[14] = Oral bioavailability in rat at 5 mg/kg; format: ADME, organism-based; conditions: in vivo
[15] = target: Voltage-gated inwardly rectifying potassium channel KCNH2 (Homo sapiens, UniProt Q12809); assay: Inhibition of human ERG at 25 uM
[16] = Volume of distribution at steady state in Beagle dog at 1 mg/kg, iv measured over 24 hrs by LC/MS/MS analysis; format: ADME, organism-based, Canis lupus familiaris; conditions: in vivo, read-out: Vdss
Procedure, shortened: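 Single intravenous dose of 1 mg/kg. Vehicles: rats and dogs 5% ethanol/55% PEG 400/40% water; cynomolgus monkeys 5% ethanol/22% PEG 400/73% water; rhesus monkeys 5% ethanol/25% PEG 400/70% water. Plasma concentration–time data gave Vss and iv half-life. Reported as mean ± SD, n = 3.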

Voltage-gated inwardly rectifying potassium channel KCNH2, sequence (Q12809 whole entry): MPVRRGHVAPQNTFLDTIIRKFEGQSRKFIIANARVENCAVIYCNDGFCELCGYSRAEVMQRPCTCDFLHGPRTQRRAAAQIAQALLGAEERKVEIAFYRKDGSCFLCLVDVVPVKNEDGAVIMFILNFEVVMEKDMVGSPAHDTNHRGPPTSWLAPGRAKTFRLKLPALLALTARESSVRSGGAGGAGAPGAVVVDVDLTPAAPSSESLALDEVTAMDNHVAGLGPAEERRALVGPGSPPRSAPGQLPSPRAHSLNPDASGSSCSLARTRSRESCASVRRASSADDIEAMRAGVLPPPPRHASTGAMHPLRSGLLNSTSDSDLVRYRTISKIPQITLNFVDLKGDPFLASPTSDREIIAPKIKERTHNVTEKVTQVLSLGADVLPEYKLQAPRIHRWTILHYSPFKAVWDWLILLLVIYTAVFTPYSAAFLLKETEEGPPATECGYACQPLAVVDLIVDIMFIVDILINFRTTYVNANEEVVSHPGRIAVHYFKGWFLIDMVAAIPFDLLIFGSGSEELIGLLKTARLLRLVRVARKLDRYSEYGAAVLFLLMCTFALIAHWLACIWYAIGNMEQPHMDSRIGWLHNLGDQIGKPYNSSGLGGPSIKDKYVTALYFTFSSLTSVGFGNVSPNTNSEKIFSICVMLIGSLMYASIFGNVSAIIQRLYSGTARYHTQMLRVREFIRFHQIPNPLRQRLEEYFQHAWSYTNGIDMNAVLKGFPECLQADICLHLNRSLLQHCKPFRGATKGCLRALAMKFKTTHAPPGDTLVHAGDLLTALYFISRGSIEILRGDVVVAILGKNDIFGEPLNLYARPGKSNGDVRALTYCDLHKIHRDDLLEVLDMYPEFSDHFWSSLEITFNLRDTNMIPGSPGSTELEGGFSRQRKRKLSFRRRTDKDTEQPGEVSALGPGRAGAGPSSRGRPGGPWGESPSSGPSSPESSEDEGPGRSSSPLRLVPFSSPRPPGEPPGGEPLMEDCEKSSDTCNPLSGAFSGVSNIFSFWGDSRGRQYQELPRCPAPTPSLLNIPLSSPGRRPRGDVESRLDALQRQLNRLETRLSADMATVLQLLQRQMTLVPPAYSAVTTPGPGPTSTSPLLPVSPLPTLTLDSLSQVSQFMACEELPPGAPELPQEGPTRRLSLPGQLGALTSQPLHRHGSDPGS
Phosphatidylinositol 4,5-bisphosphate 3-kinase catalytic subunit alpha isoform, sequence (P42337 whole entry, canonical isoform): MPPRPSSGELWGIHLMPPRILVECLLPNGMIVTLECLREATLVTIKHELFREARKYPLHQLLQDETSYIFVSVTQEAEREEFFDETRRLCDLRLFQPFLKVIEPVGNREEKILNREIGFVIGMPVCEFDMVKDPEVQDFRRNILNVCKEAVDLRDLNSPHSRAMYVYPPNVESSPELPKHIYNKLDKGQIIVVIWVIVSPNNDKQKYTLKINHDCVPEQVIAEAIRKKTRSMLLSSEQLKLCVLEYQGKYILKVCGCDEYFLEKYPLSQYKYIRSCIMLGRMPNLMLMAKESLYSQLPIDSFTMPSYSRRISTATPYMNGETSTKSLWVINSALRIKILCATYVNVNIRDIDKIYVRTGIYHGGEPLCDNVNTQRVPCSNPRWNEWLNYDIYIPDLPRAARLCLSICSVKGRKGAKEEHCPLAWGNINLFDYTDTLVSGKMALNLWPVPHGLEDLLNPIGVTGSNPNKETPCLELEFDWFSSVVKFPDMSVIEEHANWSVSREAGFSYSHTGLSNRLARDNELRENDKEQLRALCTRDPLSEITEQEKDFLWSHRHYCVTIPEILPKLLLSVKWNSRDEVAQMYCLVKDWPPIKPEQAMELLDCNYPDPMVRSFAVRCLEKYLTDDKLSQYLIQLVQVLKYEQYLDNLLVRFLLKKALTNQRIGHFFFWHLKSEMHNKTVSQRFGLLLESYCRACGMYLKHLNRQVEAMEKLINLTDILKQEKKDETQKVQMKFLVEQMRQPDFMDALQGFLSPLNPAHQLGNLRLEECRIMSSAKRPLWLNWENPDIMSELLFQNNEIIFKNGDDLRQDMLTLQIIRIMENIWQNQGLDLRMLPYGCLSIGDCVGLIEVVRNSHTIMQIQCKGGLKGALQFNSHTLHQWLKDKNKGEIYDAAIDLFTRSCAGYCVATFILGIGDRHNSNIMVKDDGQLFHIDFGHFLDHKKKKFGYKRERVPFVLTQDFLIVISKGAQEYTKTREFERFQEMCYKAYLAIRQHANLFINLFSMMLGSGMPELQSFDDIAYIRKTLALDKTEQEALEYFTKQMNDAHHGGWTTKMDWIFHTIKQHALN

For `N#Cc1c(N)nc(N)nc1N[C@H](c1nc2c(F)ccc(Cl)c2c(=O)n1-c1cccnc1)C1CC1` [GS-9901], the MRT [1] was 2 h, the EC90 [2] was 0.021 µM and the Activity [3] was 65%. For the same molecule, the inhibition in vivo at 0.3 mg/kg [4] was 60%, the bioavailability [5] was 49% and the MRT [6] was 1.95 h. For the same molecule, the EC90 [7] was 0.0315 µM, the EC50 [8] was 0.0016 µM and the EC50 [9] was 1.17 µM. The Activity [10] was 31%, the clearance [11] was 11.7 mL/min/kg and the EC50 [12] was 0.001 µM. For the same molecule, the clearance [13] was 9 mL/min/kg, the bioavailability [14] was 57% and the “inhibition (INH)” value [15] was “Not Active”. It also gave a Vd [16] of 1.03 L/kg.
